Columns and labels:
[1] = molecular target: T1, Amine oxidase [flavin-containing] B (Homo sapiens, UniProt P27338); assay: (§1) Inhibition of recombinant human MAO-B expressed in baculovirus infected BTI insect cells assessed as reduction in formation of 4-quinolinol at 25 uM using kynuramine as substrate preincubated with substrate for 10 mins followed by enzyme addition and measured after 20 mins by fluorescence based microplate reader assay relative to control
T1 sequence (P27338 whole entry): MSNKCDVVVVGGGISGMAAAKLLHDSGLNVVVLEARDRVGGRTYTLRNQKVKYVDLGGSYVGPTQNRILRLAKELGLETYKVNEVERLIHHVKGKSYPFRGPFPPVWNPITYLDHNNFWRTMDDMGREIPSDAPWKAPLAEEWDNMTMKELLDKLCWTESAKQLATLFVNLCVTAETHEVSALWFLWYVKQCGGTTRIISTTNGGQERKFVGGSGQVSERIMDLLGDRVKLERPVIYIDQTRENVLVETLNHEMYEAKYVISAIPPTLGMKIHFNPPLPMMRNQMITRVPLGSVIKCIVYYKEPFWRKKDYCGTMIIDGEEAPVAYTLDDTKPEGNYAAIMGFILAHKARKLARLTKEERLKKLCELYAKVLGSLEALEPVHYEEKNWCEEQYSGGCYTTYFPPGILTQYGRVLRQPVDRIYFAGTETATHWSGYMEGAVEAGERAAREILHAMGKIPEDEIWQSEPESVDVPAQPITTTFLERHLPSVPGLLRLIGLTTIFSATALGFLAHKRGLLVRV

[2] = molecular target: T1, Amine oxidase [flavin-containing] B; assay: as §1, with “4-quinolinol” for “4-quinolinol at 25 uM”, “assay” for “assay relative to control”
[3] = Cytotoxicity against human SH-SY5Y cells assessed as cell viability at 10 uM measured after 24 hrs by MTT assay relative to control; type: cell-based; settings: read-out: Activity
Outline: (§2)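 SH-SY5Y cells (ECACC) were seeded at 5.0 × 10⁴ cells/well and grown 24 h in E-MEM/F12 with 0.3% FBS. Compound in DMSO (final <0.5%) was added in serum-free medium without H₂O₂ and incubated 24 h at 37 °C, 5% CO₂. Viability was read by MTT (5 mg/mL, 24 h, A595). Mean ± SD, n = 3.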

[4] = Cytotoxicity against human SH-SY5Y cells assessed as cell viability at 5 uM measured after 24 hrs by MTT assay relative to control; type: cell-based; settings: read-out: Activity; outline: as §2
SH-SY5Y [5] = assay: Neuroprotective activity against H2O2-induced cytotoxicity in human SH-SY5Y cells assessed as increase in cell viability at 10 uM measured after 24 hrs by MTT assay relative to H2O2-treated control; type: functional
Outline: (§3)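 SH-SY5Y cells were seeded at 5.0 × 10⁴ cells/well and given 24 h attachment. Compound (DMSO final <0.5%) and H₂O₂ (final 500 μM) were added together in serum-free E-MEM/F12 and left 24 h at 37 °C, 5% CO₂. Viability was by MTT (5 mg/mL, 24 h, absorbance 595 nm). Luteolin was the positive control. Mean ± SD, n = 3; one-way ANOVA with Dunnett's test against H₂O₂ alone.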

SH-SY5Y [6] = assay: Cytotoxicity against human SH-SY5Y cells assessed as effect on cell viability at 10 uM measured after 24 hrs by MTT assay; type: cell-based; outline: as §2
SH-SY5Y [7] = assay: Neuroprotective activity against H2O2-induced cytotoxicity in human SH-SY5Y cells assessed as increase in cell viability measured after 24 hrs by MTT assay; type: functional, cell-based; outline: as §3
[8] = Solubility of compound at >=25 uM; type: physicochemical
[9] = molecular target: T1, Amine oxidase [flavin-containing] B; assay: Mixed inhibition of recombinant human MAO-B expressed in baculovirus infected BTI insect cells at 0.7 to 2.8 uM by Lineweaver-Burk plot analysis
[10] = molecular target: T1, Amine oxidase [flavin-containing] B; assay: Tight-binding competitive inhibition of recombinant human MAO-B expressed in baculovirus infected BTI insect cells at varying substrate concentration and IC50 of compound by tight-binding inhibition based assay
Outline: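 For recombinant human MAO-B with kynuramine as substrate (fluorescent 4-quinolinol read-out), IC50 values were determined at different substrate concentrations and then plotted against substrate concentration to assess tight-binding competitive inhibition.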

[11] = molecular target: T1, Amine oxidase [flavin-containing] B; assay: Mixed inhibition of recombinant human MAO-B expressed in baculovirus infected BTI insect cells at 0.32 to 2.6 uM by Lineweaver-Burk plot analysis

| SMILES | inhibition at 25 µM [1] [%] | IC50 ([2]; read-out: IC50) [µM] | other results |
| --- | --- | --- | --- |
| CC(C)=CCc1c(C)cc(O)cc1O | 4.2 | – | – |
| CC(C)=CCC/C(C)=C/Cc1c(O)cc(O)c(C=O)c1C | 77.4 | 19.7 | – |
| COc1cc(C)c(CC=C(C)C)c(OC)c1OC | 18.6 | – | – |
| COc1c(C)c(C/C=C(\C)CCC=C(C)C)c(OC)c(OC)c1OC | 38 | – | – |
| CC(C)=CCC/C(C)=C/CC/C(C)=C/Cc1c(O)cc(O)c(C(=O)O)c1C | 49.2 | 26.5 | – |
| CC(C)=CCc1c(O)cc(O)c(C=O)c1C | 36.3 | – | – |
| CC(C)=CCC/C(C)=C/Cc1c(C)cc(O)c(O)c1O | 88.7 | 10.5 | – |
| COc1cc(C)c(C/C=C(\C)CCC=C(C)C)c(OC)c1OC | 5.9 | – | – |
| CC(C)=CCC/C(C)=C/CC/C(C)=C/Cc1c(C)cc(O)cc1O | 96.4 | 9.2 | viability at 24 h, 10 µM [3]: 60%; viability at 24 h, 5 µM [4]: 63% |
| CC(C)=CCC/C(C)=C/Cc1c(C)cc(O)cc1O | 30.7 | – | – |
| CC(C)=CCc1c(C)c(C=O)c(O)c(CC=C(C)C)c1O | 84.7 | 5.5 | – |
| CC(C)=CCC/C(C)=C/CC/C(C)=C/Cc1c(O)cc(O)c(C=O)c1C | 91.2 | 2.3 | Activity (SH-SY5Y [5]): >20%; Activity (SH-SY5Y [6]): Non-Toxic; Activity (SH-SY5Y [7]): Dose-dependent effect |
| CC(C)=CCC/C(C)=C/Cc1c(C)c(C=O)c(O)c(C/C=C(\C)CCC=C(C)C)c1O | 48.1 | – | IC50 [2]: Nd(Insoluble); solubility [8]: Insoluble |
| COc1c(C)c(CC=C(C)C)c(OC)c(OC)c1OC | 7.2 | – | – |
| COc1cc(C)c(CC=C(C)C)c(OC)c1 | 5.4 | – | – |
| CC(C)=CCC/C(C)=C/CC/C(C)=C/CC1=C(C)C(=O)C(O)=C(O)C1=O | 93.1 | 1.3 | Activity (SH-SY5Y [5]): >20%; inhibition (INH) [9]: Active; Activity (SH-SY5Y [6]): Non-Toxic; Activity (SH-SY5Y [7]): Dose-dependent effect; inhibition (INH) [10]: Active |
| CC(C)=CCc1c(C)cc(O)c(O)c1O | 32.7 | – | – |
| CC(C)=CCC/C(C)=C/Cc1c(O)cc(O)c(C(=O)O)c1C | 31.2 | – | – |
| CC(C)=CCc1c(O)cc(O)c(C(=O)O)c1C | 16.3 | – | – |
| CC(C)=CCC/C(C)=C/CC/C(C)=C/Cc1c(C)c(C=O)c(O)c(C/C=C(\C)CC/C=C(\C)CCC=C(C)C)c1O | 48.8 | – | IC50 [2]: Nd(Insoluble); solubility [8]: Insoluble |
| COc1cc(C)c(C/C=C(\C)CC/C=C(\C)CCC=C(C)C)c(OC)c1OC | 34.9 | – | – |
| CC(C)=CCC1=C(C)C(=O)C(O)=C(O)C1=O | 38.3 | – | – |
| CC(C)=CCC/C(C)=C/CC1=C(C)C(=O)C(O)=C(O)C1=O | 92.2 | 1.4 | – |
| CC(C)=CCC/C(C)=C/CC/C(C)=C/Cc1c(C)cc(O)c(O)c1O | 97.8 | 1.3 | Activity (SH-SY5Y [5]): >20%; Activity (SH-SY5Y [6]): Non-Toxic; inhibition (INH) [11]: Active; Activity (SH-SY5Y [7]): Dose-dependent effect; inhibition (INH) [10]: Active |
| COc1c(C)c(C/C=C(\C)CC/C=C(\C)CCC=C(C)C)c(OC)c(OC)c1OC | 15.2 | – | – |
| COc1cc(C)c(C/C=C(\C)CC/C=C(\C)CCC=C(C)C)c(OC)c1 | 10.8 | – | – |
